ChEMBL document CHEMBL3621107, “Ring fusion strategy for synthesis and lead optimization of sulfur-substituted anthra[1,2-c][1,2,5]thiadiazole-6,11-dione derivatives as promising scaffold of antitumor agents” (Eur J Med Chem, 2015)

Experiments:
Format in all cases: functional
[1] = tested on: HL-60(TB); test: Cytotoxicity against human HL-60(TB) cells after 48 hrs by SRB assay; settings: HL-60, 48 h
Method in brief: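 NCI Developmental Therapeutics Program 60-cell-line screen, second stage: cells exposed to five concentrations (0.01, 0.1, 1, 10 and 100 μM). Growth is plotted against log10 concentration for each line, and GI50, TGI and LC50 are read from the dose-response curves.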

[2] = tested on: K562; test: Cytotoxicity against human K562 cells after 48 hrs by SRB assay; settings: K562, 48 h
Method in brief: (§1)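 NCI-60 human tumour cell panel screen, second stage, run by the NCI Developmental Therapeutics Program. Compounds were tested at five concentrations (0.01, 0.1, 1, 10 and 100 μM). Percentage growth was plotted against log10 concentration for each cell line. GI50, TGI and LC50 were taken from these dose-response curves.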

[3] = tested on: RPMI-8226; test: Cytotoxicity against human RPMI8226 cells after 48 hrs by SRB assay; settings: RPMI-8226, 48 h
Method in brief: (§2)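 Second-stage NCI-60 panel run by the NCI Developmental Therapeutics Program, covering nine tumour subpanels. Five concentrations were tested: 0.01, 0.1, 1, 10 and 100 μM. Percentage growth at each level was plotted against log10 drug concentration. GI50, TGI and LC50 were read from these dose-response curves. Subpanel MID values were divided into the full-panel MID to give selectivity ratios.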

[4] = Cytotoxicity against human EKVX cells after 48 hrs by SRB assay; method in brief: as §1
[5] = tested on: HOP-62; test: Cytotoxicity against human HOP62 cells after 48 hrs by SRB assay; settings: HOP-62, 48 h; method in brief: as §1
[6] = tested on: HOP-92; test: Cytotoxicity against human HOP92 cells after 48 hrs by SRB assay; settings: HOP-92, 48 h; method in brief: as §1
[7] = tested on: NCI-H322M; test: Cytotoxicity against human NCI-H322M cells after 48 hrs by SRB assay; method in brief: as §2
[8] = tested on: NCI-H522; test: Cytotoxicity against human NCI-H522 cells after 48 hrs by SRB assay; settings: NCI-H522, 48 h; method in brief: as §2
[9] = tested on: COLO 205; test: Cytotoxicity against human COLO205 cells after 48 hrs by SRB assay; settings: COLO 205, 48 h; method in brief: as §1
[10] = tested on: HCT-116; test: Cytotoxicity against human HCT116 cells after 48 hrs by SRB assay; settings: HCT-116, 48 h; for CC50: read-out: LC50 (the source's name); method in brief: as §1
[11] = tested on: HCT-15; test: Cytotoxicity against human HCT15 cells after 48 hrs by SRB assay; settings: HCT-15, 48 h; method in brief: as §1
[12] = tested on: SF-295; test: Cytotoxicity against human SF295 cells after 48 hrs by SRB assay; settings: SF-295, 48 h; method in brief: as §2
[13] = tested on: SF-539; test: Cytotoxicity against human SF539 cells after 48 hrs by SRB assay; settings: SF-539, 48 h; method in brief: as §2
[14] = tested on: SNB-75; test: Cytotoxicity against human SNB75 cells after 48 hrs by SRB assay; settings: SNB-75, 48 h
Method in brief: (§3)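 NCI-60 five-dose study run by NCI DTP at 0.01, 0.1, 1, 10 and 100 µM. Percentage growth at each level was plotted against log10 concentration for each line, and GI50, TGI and LC50 were read from the dose-response curves.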

[15] = tested on: M14; test: Cytotoxicity against human M14 cells after 48 hrs by SRB assay; settings: M14, 48 h; method in brief: as §1
[16] = tested on: SK-MEL-2; test: Cytotoxicity against human SK-MEL-2 cells after 48 hrs by SRB assay; settings: SK-MEL-2, 48 h; method in brief: as §2
[17] = tested on: SK-MEL-28; test: Cytotoxicity against human SK-MEL-28 cells after 48 hrs by SRB assay; settings: SK-MEL-28, 48 h; for CC50: read-out: LC50 (the source's name); method in brief: as §2
[18] = tested on: UACC-62; test: Cytotoxicity against human UACC62 cells after 48 hrs by SRB assay; settings: UACC-62, 48 h; method in brief: as §3
[19] = tested on: OVCAR-4; test: Cytotoxicity against human OVCAR4 cells after 48 hrs by SRB assay; settings: OVCAR-4, 48 h; method in brief: as §2
[20] = tested on: SK-OV-3; test: Cytotoxicity against human SKOV3 cells after 48 hrs by SRB assay; settings: SK-OV-3, 48 h; method in brief: as §2
[21] = tested on: A498; test: Cytotoxicity against human A498 cells after 48 hrs by SRB assay; settings: A498, 48 h; method in brief: as §1
[22] = tested on: MCF7; test: Cytotoxicity against human MCF7 cells after 48 hrs by SRB assay; settings: MCF7, 48 h; method in brief: as §1
[23] = tested on: BT-549; test: Cytotoxicity against human BT549 cells after 48 hrs by SRB assay; settings: BT-549, 48 h; method in brief: as §1
[24] = Cytotoxicity against human leukemia cells assessed as growth inhibition after 48 hrs by SRB assay; settings: Leukemia cell
Method in brief: (§4)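 Values come from the NCI-60 five-dose panel (0.01–100 µM). The subpanel MID is the mean GI50 over the lines of that tumour subpanel. The selectivity ratio is the full-panel MID divided by the subpanel MID; 3–6 is rated moderate and >6 high.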

[25] = Cytotoxicity against human colon cancer cells assessed as growth inhibition after 48 hrs by SRB assay; settings: Cancer cell lines; method in brief: as §4
[26] = Cytotoxicity against human CNS cancer cells assessed as growth inhibition after 48 hrs by SRB assay; settings: Cancer cell lines
Method in brief: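 NCI-60 five-dose data (0.01–100 μM) were grouped by tumour subpanel. A subpanel mean (MID) of GI50 was computed for the CNS cancer lines. A selectivity ratio was obtained as full-panel MID divided by subpanel MID: 3–6 counts as moderate, >6 as high.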

[27] = tested on: OVCAR-5; test: Cytotoxicity against human OVCAR5 cells after 48 hrs by SRB assay; settings: OVCAR-5, 48 h; method in brief: as §2

In the case of `O=C1c2ccccc2C(=O)c2c1cc(SCc1ccccc1)c1nsnc21`, the GI50 [1] is reported as 1.63 µM, the LC50 [1] is reported as over 50 µM and the TGI [1] is reported as over 50 µM. For the same compound, the GI50 [2] was 1.47 µM, the LC50 [2] was over 50 µM and the TGI [2] was 6.5 µM. It also gave a GI50 [3] of 8.45 µM, an LC50 [3] of over 50 µM and a TGI [3] of 33.4 µM. It also gave a GI50 [4] of 14.2 µM, an LC50 [4] of over 50 µM and a TGI [4] of 26.3 µM. For the same compound, the GI50 [5] was 10.7 µM, the LC50 [5] was 30.4 µM and the TGI [5] was 13.6 µM. The GI50 [6] was 6.05 µM, the LC50 (concentration giving 50% net cell kill) [6] was over 50 µM and the TGI [6] was over 50 µM. It also gave a GI50 [7] of over 50 µM, an LC50 (concentration causing 50% net cell kill) [7] of over 50 µM and a TGI [7] of over 50 µM. It also gave a GI50 [8] of 8.64 µM, an LC50 (concentration giving 50% net cell kill) [8] of over 50 µM and a TGI [8] of over 50 µM. It also gave a GI50 [9] of 35.5 µM, an LC50 [9] of over 50 µM and a TGI [9] of over 50 µM. The GI50 [10] was 7.29 µM, the TGI [10] was 14.2 µM and the CC50 [10] was 27.5 µM. For the same compound, the GI50 [11] was 8.27 µM, the LC50 [11] was 35.3 µM and the TGI [11] was 17.1 µM. It also gave a GI50 [12] of over 50 µM, an LC50 [12] of over 50 µM and a TGI [12] of over 50 µM. The GI50 [13] was 10.5 µM, the LC50 [13] was 38.9 µM and the TGI [13] was 20.2 µM. It also gave a GI50 [14] of 8.26 µM, an LC50 (concentration killing 50% of cells) [14] of 31 µM and a TGI [14] of 16 µM. The GI50 [15] was 26 µM, the LC50 [15] was over 50 µM and the TGI [15] was over 50 µM. The GI50 [16] was 8.58 µM, the LC50 [16] was 33.7 µM and the TGI [16] was 18.6 µM. The GI50 [17] was 10.3 µM, the TGI [17] was 17.5 µM and the CC50 [17] was 42.9 µM. For the same compound, the GI50 [18] was 8.22 µM, the LC50 [18] was 33.7 µM and the TGI [18] was 18.6 µM. For the same compound, the GI50 [19] was 6.05 µM, the LC50 [19] was 29 µM and the TGI [19] was 13.2 µM. The GI50 [20] was 13.7 µM, the LC50 [20] was over 50 µM and the TGI [20] was 18.5 µM. It also gave a GI50 [21] of over 50 µM, an LC50 (concentration killing 50% of cells) [21] of over 50 µM and a TGI [21] of over 50 µM. The GI50 [22] was 8.33 µM, the LC50 (concentration killing 50% of cells) [22] was 34.7 µM and the TGI [22] was 17 µM. The GI50 [23] was 15.2 µM, the LC50 [23] was over 50 µM and the TGI [23] was 28.4 µM. It also gave a GI50 [24] of 2.67 µM, a GI50 [25] of 16.1 µM and a GI50 [26] of 9.48 µM.
In the case of `CC(C)Sc1cc2c(c3nsnc13)C(=O)c1ccccc1C2=O`, the GI50 [1] is reported as 0.23 µM, the LC50 [1] is reported as 40.8 µM and the TGI [1] is reported as 0.617 µM. The GI50 [2] was 0.26 µM, the LC50 [2] was 14.3 µM and the TGI [2] was 1.35 µM. It also gave a GI50 [3] of 0.29 µM, an LC50 [3] of over 100 µM and a TGI [3] of 1.78 µM. For the same compound, the GI50 [5] was 2.1 µM, the LC50 [5] was 24.2 µM and the TGI [5] was 6.53 µM. For the same compound, the GI50 [6] was 0.32 µM, the LC50 (concentration giving 50% net cell kill) [6] was 14.5 µM and the TGI [6] was 2.18 µM. It also gave a GI50 [7] of 2.85 µM, an LC50 (concentration causing 50% net cell kill) [7] of 38.7 µM and a TGI [7] of 11 µM. It also gave a GI50 [8] of 2.38 µM, an LC50 (concentration giving 50% net cell kill) [8] of 9.96 µM and a TGI [8] of 4.87 µM. The GI50 [9] was 13.3 µM, the LC50 [9] was 51 µM and the TGI [9] was 20.6 µM. For the same compound, the GI50 [10] was 0.29 µM, the TGI [10] was 1.01 µM and the CC50 [10] was 4.22 µM. The GI50 [11] was 1.69 µM, the LC50 [11] was 40.4 µM and the TGI [11] was 6.91 µM. For the same compound, the GI50 [12] was 1.88 µM, the LC50 [12] was 9.83 µM and the TGI [12] was 4.3 µM. For the same compound, the GI50 [13] was 1.73 µM, the LC50 [13] was 7.14 µM and the TGI [13] was 3.51 µM. The GI50 [14] was 0.52 µM, the LC50 (concentration killing 50% of cells) [14] was 23.9 µM and the TGI [14] was 3.95 µM. The GI50 [15] was 1.54 µM, the LC50 [15] was 6.53 µM and the TGI [15] was 3.18 µM. For the same compound, the GI50 [16] was 0.99 µM, the LC50 [16] was 5.87 µM and the TGI [16] was 2.42 µM. It also gave a GI50 [17] of 2.72 µM, a TGI [17] of 5.99 µM and a CC50 [17] of 18.8 µM. The GI50 [18] was 1.35 µM, the LC50 [18] was 5.26 µM and the TGI [18] was 2.67 µM. It also gave a GI50 [19] of 0.36 µM, an LC50 [19] of 3.67 µM and a TGI [19] of 1.34 µM. It also gave a GI50 [27] of 2.07 µM, an LC50 [27] of 7.94 µM and a TGI [27] of 4.05 µM. It also gave a GI50 [20] of 2.9 µM, an LC50 [20] of 36.9 µM and a TGI [20] of 12.6 µM. It also gave a GI50 [21] of 0.56 µM, an LC50 (concentration killing 50% of cells) [21] of 23.6 µM and a TGI [21] of 4.28 µM. For the same compound, the GI50 [22] was 1.71 µM, the LC50 (concentration killing 50% of cells) [22] was 8.42 µM and the TGI [22] was 3.8 µM. For the same compound, the GI50 [23] was 2.19 µM, the LC50 [23] was 29.8 µM and the TGI [23] was 8.38 µM. The GI50 [24] was 0.25 µM, the GI50 [25] was 4.94 µM and the GI50 [26] was 1.79 µM.
